In brackets after ≈: the same amount, converted by molar mass. Activity calls are given as the source filed them. The rule behind the calls is not given here.
The compounds below were run on Mycobacterium tuberculosis (assay: Antitubercular activity against Mycobacterium tuberculosis H37Rv by agar dilution assay). Conditions: not given.
Type: functional
Summary of the method: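 Compounds 2-fold serially diluted into 7H10 agar tubes. H37Rv inoculum taken from fresh Lowenstein-Jensen slants, adjusted to 1 mg/mL wet weight in 0.05% Tween 80 saline, then diluted 10^-2 (about 10⁷ cfu/mL) and spotted onto the agar. Incubated at 37 °C; final read at 30 days. MIC is the lowest concentration giving complete growth inhibition per spot. Ofloxacin was the standard.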
`CC(C)O[C@@H]1C=C([C@H](O)c2ccc([N+](=O)[O-])cc2)C(=O)[C@@H](COC(=O)C(C)(C)C)O1` showed an MIC of 50 µg/mL (≈ 119 µM).
Work on `CC(=O)OC[C@H]1O[C@H](OC(C)C)C=C([C@H](O)c2ccc([N+](=O)[O-])cc2)C1=O` yielded an MIC of 1.56 µg/mL (≈ 4.11 µM).
`CC(C)O[C@@H]1C=C([C@H](O)c2ccccc2[N+](=O)[O-])[C@H](O)[C@@H](COC(=O)C(C)(C)C)O1` was tested, and the MIC was 25 µg/mL (≈ 59 µM).
With `CCC[C@@H](O)C1=C[C@@H](OC(C)C)O[C@H](COC(=O)C(C)(C)C)C1=O` the MIC was 25 µg/mL (≈ 73 µM).
`CCC[C@@H](O)C1=C[C@@H](OC(C)C)O[C@H](COC(=O)c2ccc([N+](=O)[O-])cc2)C1=O` was tested, and the MIC was 25 µg/mL (≈ 61.4 µM).
`CCCCCCCCC[C@@H](O)C1=C[C@@H](OC(C)C)O[C@H](COC(=O)C(C)(C)C)[C@H]1O` gave an MIC of 1.56 µg/mL (≈ 3.64 µM).
Work on `CC(C)O[C@@H]1C=C([C@H](O)c2ccc(F)cc2)C(=O)[C@@H](COC(=O)c2ccc([N+](=O)[O-])cc2)O1` yielded an MIC of 25 µg/mL (≈ 54.4 µM).
`CC(C)O[C@@H]1C=C([C@H](O)c2ccc(C(F)(F)F)cc2)C(=O)[C@@H](COC(=O)c2ccc([N+](=O)[O-])cc2)O1` gave an MIC of 25 µg/mL (≈ 49.1 µM).
Work on `CCCCCCCCC[C@@H](O)C1=C[C@@H](OC(C)C)O[C@H](COC(=O)C(C)(C)C)C1=O` yielded an MIC of 6.25 µg/mL (≈ 14.7 µM).
In the case of `CC(C)O[C@@H]1C=C([C@H](O)c2cccc([N+](=O)[O-])c2)C(=O)[C@@H](COC(=O)C(C)(C)C)O1`, the MIC is reported as 50 µg/mL (≈ 119 µM).
`CC(=O)OC[C@H]1O[C@H](OC(C)C)C=C([C@H](O)c2ccc([N+](=O)[O-])cc2)[C@@H]1O` was tested, and the MIC was 25 µg/mL (≈ 65.6 µM).
`CC(C)O[C@@H]1C=C([C@H](O)c2ccc(C(F)(F)F)cc2)[C@H](O)[C@@H](COC(=O)C(C)(C)C)O1` gave an MIC of 25 µg/mL (≈ 56 µM).
For `CC(C)O[C@@H]1C=C([C@H](O)c2ccc(C#N)cc2)C(=O)[C@@H](COC(=O)c2ccc([N+](=O)[O-])cc2)O1`, the MIC was 25 µg/mL (≈ 53.6 µM).
With `CC(C)O[C@@H]1C=C([C@H](O)c2ccc([N+](=O)[O-])cc2)[C@H](O)[C@@H](COC(=O)c2ccc([N+](=O)[O-])cc2)O1` the MIC was 25 µg/mL (≈ 51.2 µM).
`CC(C)O[C@@H]1C=C([C@H](O)c2cccc([N+](=O)[O-])c2)[C@H](O)[C@@H](COC(=O)C(C)(C)C)O1` showed an MIC of 25 µg/mL (≈ 59 µM).
`CC(C)O[C@@H]1C=C([C@H](O)c2ccc(C(F)(F)F)cc2)C(=O)[C@@H](COC(=O)C(C)(C)C)O1` was tested, and the MIC was 50 µg/mL (≈ 112 µM).
Work on `CCCCCCCCC[C@@H](O)C1=C[C@@H](OC(C)C)O[C@H](COC(=O)c2ccc([N+](=O)[O-])cc2)[C@H]1O` yielded an MIC of 25 µg/mL (≈ 50.6 µM).
With `CC(C)O[C@@H]1C=C([C@H](O)c2ccc(F)cc2)[C@H](O)[C@@H](COC(=O)C(C)(C)C)O1` the MIC was 25 µg/mL (≈ 63.1 µM).
Compound `CCCCCCCCC[C@@H](O)C1=C[C@@H](OC(C)C)O[C@H](COC(=O)c2ccc([N+](=O)[O-])cc2)C1=O` has an MIC of 25 µg/mL (≈ 50.9 µM).
`CC(C)O[C@@H]1C=C([C@H](O)c2ccccc2[N+](=O)[O-])C(=O)[C@@H](COC(=O)C(C)(C)C)O1` was tested, and the MIC was 50 µg/mL (≈ 119 µM).
`CC(C)O[C@@H]1C=C([C@H](O)c2ccc(C#N)cc2)C(=O)[C@@H](COC(=O)C(C)(C)C)O1` was tested, and the MIC was 3.12 µg/mL (≈ 7.77 µM).
Work on `CC(C)O[C@@H]1C=C([C@H](O)c2ccc(C(F)(F)F)cc2)[C@H](O)[C@@H](COC(=O)c2ccc([N+](=O)[O-])cc2)O1` yielded an MIC of 25 µg/mL (≈ 48.9 µM).
Compound `CC(C)O[C@@H]1C=C([C@H](O)c2ccc([N+](=O)[O-])cc2)C(=O)[C@@H](COC(=O)c2ccc([N+](=O)[O-])cc2)O1` has an MIC of 25 µg/mL (≈ 51.4 µM).

Each compound was assayed on J774.A1 (assay: Cytotoxicity against mouse […] cells at 25 ug/mL). Conditions: not given.
Type: cell-based
In the case of `CC(=O)OC[C@H]1O[C@H](OC(C)C)C=C([C@H](O)c2ccc([N+](=O)[O-])cc2)C1=O`, the Activity is reported as “Non-toxic”.
With `CCCCCCCCC[C@@H](O)C1=C[C@@H](OC(C)C)O[C@H](COC(=O)C(C)(C)C)[C@H]1O` the Activity was “Non-toxic”.
With `CCCCCCCCC[C@@H](O)C1=C[C@@H](OC(C)C)O[C@H](COC(=O)C(C)(C)C)C1=O` the Activity was “Non-toxic”.
With `CC(C)O[C@@H]1C=C([C@H](O)c2ccc(C#N)cc2)C(=O)[C@@H](COC(=O)C(C)(C)C)O1` the Activity was “Non-toxic”.

What follows are compounds tested on Vero (assay: Cytotoxicity against Vero cells at 25 ug/mL after 72 hrs by MTT assay). Conditions: chlorocebus sabaeus.
Type: cell-based
Summary of the method: (§1)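 VERO cells (from ATCC, maintained in-house) were seeded and grown at 37 °C in 5% CO₂/95% air. They were then exposed to the compound at 25, 50 and 100 µg/mL for 72 h.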
In the case of `CC(=O)OC[C@H]1O[C@H](OC(C)C)C=C([C@H](O)c2ccc([N+](=O)[O-])cc2)C1=O`, the Activity is reported as “Toxic”.
With `CCCCCCCCC[C@@H](O)C1=C[C@@H](OC(C)C)O[C@H](COC(=O)C(C)(C)C)[C@H]1O` the Activity was “Toxic”.
For `CCCCCCCCC[C@@H](O)C1=C[C@@H](OC(C)C)O[C@H](COC(=O)C(C)(C)C)C1=O`, the Activity was “Toxic”.

These compounds were tested on Mycobacterium tuberculosis (assay: Antitubercular activity against Mycobacterium tuberculosis H37Rv at 50 ug/mL by agar dilution assay). Conditions: not given.
Type: functional, organism-based
In the case of `CC(C)O[C@@H]1C=C([C@H](O)c2ccc(C#N)cc2)[C@H](O)[C@@H](COC(=O)C(C)(C)C)O1`, the Activity is reported as “inactive”.
With `CC(C)O[C@@H]1C=C([C@H](O)c2ccc([N+](=O)[O-])cc2)[C@H](O)[C@@H](COC(=O)C(C)(C)C)O1` the Activity was “inactive”.
In the case of `CC(C)O[C@@H]1C=C([C@H](O)c2ccc(F)cc2)C(=O)[C@@H](COC(=O)C(C)(C)C)O1`, the Activity is reported as “inactive”.

Each compound was assayed on J774.A1 (assay: Cytotoxicity against mouse […] cells at 12.5 ug/mL). Conditions: not given.
Type: cell-based
`CC(=O)OC[C@H]1O[C@H](OC(C)C)C=C([C@H](O)c2ccc([N+](=O)[O-])cc2)C1=O` was tested, and the Activity was “Non-toxic”.
`CCCCCCCCC[C@@H](O)C1=C[C@@H](OC(C)C)O[C@H](COC(=O)C(C)(C)C)[C@H]1O` was tested, and the Activity was “Non-toxic”.
`CCCCCCCCC[C@@H](O)C1=C[C@@H](OC(C)C)O[C@H](COC(=O)C(C)(C)C)C1=O` was tested, and the Activity was “Non-toxic”.
With `CC(C)O[C@@H]1C=C([C@H](O)c2ccc(C#N)cc2)C(=O)[C@@H](COC(=O)C(C)(C)C)O1` the Activity was “Non-toxic”.

The compounds below were run on Vero (assay: Cytotoxicity against Vero cells at 100 ug/mL after 72 hrs by MTT assay). Conditions: chlorocebus sabaeus.
Type: cell-based
Summary of the method: as §1
`CC(C)O[C@@H]1C=C([C@H](O)c2ccc(C#N)cc2)C(=O)[C@@H](COC(=O)C(C)(C)C)O1` was tested, and the Activity was “Non-toxic”.

These compounds were tested on J774.A1 (assay: Cytotoxicity against mouse […] cells at 50 ug/mL). Conditions: not given.
Type: cell-based
For `CC(=O)OC[C@H]1O[C@H](OC(C)C)C=C([C@H](O)c2ccc([N+](=O)[O-])cc2)C1=O`, the Activity was “Non-toxic”.
For `CCCCCCCCC[C@@H](O)C1=C[C@@H](OC(C)C)O[C@H](COC(=O)C(C)(C)C)[C@H]1O`, the Activity was “Non-toxic”.
For `CCCCCCCCC[C@@H](O)C1=C[C@@H](OC(C)C)O[C@H](COC(=O)C(C)(C)C)C1=O`, the Activity was “Non-toxic”.
In the case of `CC(C)O[C@@H]1C=C([C@H](O)c2ccc(C#N)cc2)C(=O)[C@@H](COC(=O)C(C)(C)C)O1`, the Activity is reported as “Non-toxic”.

From ChEMBL document CHEMBL1145391, “C-3 alkyl/arylalkyl-2,3-dideoxy hex-2-enopyranosides as antitubercular agents: synthesis, biological evaluation, and QSAR study” (J Med Chem, 2007)
